Drawing on ChEMBL document CHEMBL1142508, “3-Amino-2(5H)furanones as inhibitors of subgenomic hepatitis C virus RNA replication” (Bioorg Med Chem, 2008), this text covers EC50, IC50 and CC50 for nine molecules.

In data set [1] the test system is Hepatitis C virus. Description: Antiviral activity against HCV in human HBI10A cells by ELISA. Format: functional, organism-based, Hepacivirus hominis. In outline: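 HCV subgenomic replicon-bearing Huh-7-derived HBI10A cells kept in D-MEM + 10% FBS with G418. Compounds from DMSO stocks, diluted in D-MEM, DMSO at most 1%, tested at final 10^3, 10^2, […]. Cell-ELISA for NS3 with anti-NS3 10E5/24 MAb, in triplicate. Parental Huh-7 cells give the background. EC50 from Hill-equation fit of NS3 signal reduction. IFN-α positive control.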
Background: An ELISA detects its analyte on a solid surface through an enzyme-linked reagent.

The nature of data set [2]: Cytotoxicity against human HBI10A cells after 20 hrs by MTS assay. Format: cell-based. In a few lines: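 MTS read-out in HBI10A replicon cells seeded at 1 × 10^4 per 100 µL D-MEM + 5% FBS. After 4 h at 37 °C, compounds added at final 10^3, 10^2, […]. Incubated 20 h at 37 °C, then MTS for a further 4 h. Stopped with 10% SDS; absorbance at 492 nm.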

Turning to `O=C(O)c1nc(-c2cccs2)nc(O)c1O`, in data set [1], the response was half-maximal at 9.3 µM (EC50) and inhibition was half-maximal at 0.15 µM (IC50).
Consider `COC(=O)C1=C(NCc2ccccc2)C(=O)OC1C` (stereo not drawn), for which the EC50 (usually the concentration that produces a half-maximal response) in data set [1] is greater than 1000 µM. In data set [2], the 50% cytotoxic concentration (CC50) (usually the concentration giving 50% cytotoxicity) at 20 h is greater than 1000 µM.
For the molecule `CNC1=C(C(C)=O)C(C)OC1=O` (stereo not drawn), in data set [1], the EC50 is 132 µM. Also, in data set [2], it took 819 µM to reach half-maximal cytotoxicity (CC50 at 20 h).
In the same order, the values of `CNC1=C(C(=O)Nc2ccccc2)C(C)OC1=O` (stereo not drawn) are 19 µM and greater than 1000 µM.
In data set [1], `CNC1=C(C(=O)OC)C(C)OC1=O` (stereo not drawn) had a concentration giving a half-maximal response (EC50) of 525 µM. In data set [2], this molecule gave a 50% cytotoxic concentration (CC50) at 20 h greater than 1000 µM.
In the same order, the values of `CNC1=C(C(C)=O)COC1=O` are 521 µM and greater than 1000 µM.
In the same order, the values of `CNC1=C(C(=O)OC)C(C)OC1O` (stereo not drawn) are 66 µM and greater than 1000 µM.
In the same order, the values of `CCOC(=O)C1=C(NC)C(=O)OC1C(=O)OCC` (stereo not drawn) are greater than 1000 µM and greater than 1000 µM.
`CNC1=C(c2ccccc2)C(c2ccccc2)OC1=O` (stereo not drawn) returned an EC50 in data set [1] of 17 µM. For the same molecule, the CC50 at 20 h in data set [2] turned out to be 28 µM.
